Screening data deposited in PubChem by Johns Hopkins Ion Channel Center.
Hits are enriched below; roughly 2.3% of the tested compounds scored in any of these assays.
TRPC6 act – activators of mouse TRPC6 channel. actives 0.13% (n = 310,000). B-score at 10 µM. HEK293-TRPC6 membrane potential dye fluorescence; active compounds read high. Q61143;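 active = B-score of the integrated fluorescence ratio above library mean plus 3 SD, and starting fluorescence ratio within library mean plus 5 SD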;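 also: higher score means more depolarization so channel activation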
TRPC4 block – inhibitors of mouse TRPC4 channel; Q9QUQ5; actives 0.39% (n = 300,000); HEK293 TRPC4beta/mu-opioid, DAMGO-evoked Fluo4 calcium flux; active compounds read low; AID 2247; B-score at 10 µM;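 active = B-score over 3 SD under the library average, no early fluorescence shift, positive overall ratio signal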
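Signal: kinetic Fluo4 fluorescence imaging of calcium influx. Material: stable TRPC4beta/mu-opioid receptor HEK293 cells. Probe or stimulus: DAMGO in two steps, submaximal then maximal.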
TRPC6 inhibitor – mouse TRPC6 channel inhibition | Q61143 | HEK293-TRPC6, membrane potential dye, ACh-evoked depolarization; active compounds read low | B-score at 10 µM | actives 1.1% (n = 310,000) | AID 2553;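 active = B-score under library mean minus 3 SD, initial fluorescence not abnormally high, positive integrated signal ratio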;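 also: B-score derived from integrated fluorescence ratio over the kinetic read; more negative B-score means stronger inhibition of depolarization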
TRPC4 potent – allosteric potentiators of mouse TRPC4 channel | Q9QUQ5 | HEK293 TRPC4beta/mu-opioid, DAMGO EC20, Fluo-4 Ca2+ flux; active compounds read high | B-score at 10 µM | actives 0.42% (n = 310,000);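 active = B-score of calcium response area above 5 SD of library B-scores, with initial fluorescence ratio within 5 SD of library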;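 also: B-score of integrated fluorescence ratio over time as area under calcium response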
TRPC4 agonist – opens the mouse TRPC4 cation channel. AID 2237. Q9QUQ5. HEK293 TRPC4beta/mu-opioid, Fluo4 calcium fluorescence; active compounds read high. B-score at 10 µM. actives 0.49% (n = 310,000);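 active = B-score above 5 SD of library B-scores, and initial fluorescence ratio not above library mean plus 5 SD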;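 also: positive B-score marks a calcium rise read as TRPC4 activation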
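System: HEK293 cells stably co-expressing mouse TRPC4beta and mu-opioid receptor; Schedule: Fluo4 dye loading 45 min at room temperature, 110 s recording; Detection: Fluo4 fluorescence, kinetic; Evaluation: B-scored integrated calcium fluorescence ratio; Controls: buffer (low) and maximal DAMGO (high).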
An asterisk follows results filed as active; i = inactive.

SMILES	TRPC6 act	TRPC4 block	TRPC6 inhibitor	TRPC4 potent	TRPC4 agonist
O=c1c2ccccc2cnn1Cc1nnc(-c2cccs2)o1	i	i	i	i	i
Cc1cc(C)c(C)c(S(=O)(=O)NCc2ccco2)c1C	i	i	i	26*	i
CCOC(=O)c1c(N)sc2c1CCCC2	i	i	i	i	i
CCCCn1cnc2c(c(-c3ccccc3)c(-c3ccccc3)n2Cc2ccco2)c1=N	i	i	-7.5*	i	i
Cc1nnc(SCCn2c(N3CCCCCC3)nc3c2c(=O)[nH]c(=O)n3C)s1	i	i	i	i	i
CN1CCCC(OC(=O)c2cc(Cl)ccc2Cl)C1 (configuration not stated)	i	i	i	13*	65*
c1ccc2c(-c3cncc4ccccc34)cncc2c1	i	i	i	i	i
CCOc1ccccc1NS(=O)(=O)c1ccc2[nH]c(=O)[nH]c2c1	i	i	i	13*	i
O=S(=O)(c1ccccc1)c1cnc(-c2ccccc2)nc1N1CCCCC1	i	i	i	i	i
CC(C)(C)C(=O)Nc1sc2c(c1C#N)CCN(Cc1ccccc1)C2	13*	i	i	i	i
CC(=O)c1cccc(N(CC(=O)Nc2ccccc2C(=O)N2CCCC2)S(C)(=O)=O)c1	i	i	i	i	i
COC(=O)C1=C(C)N=c2s/c(=C3\C(=O)Nc4ccccc43)c(=O)n2C1c1ccccc1 (configuration not stated)	i	i	-5.9*	i	i
COc1ccc(CNCCC(c2ccccc2)C2CCOC(C)(C)C2)cc1 (configuration not stated)	i	i	i	i	60*
CNCc1c(OCc2ccccc2F)ccc2ccccc12	i	i	i	i	i
Cc1cc(Br)ccc1OCCn1ccnc1	i	i	i	i	116*
c1ccc(CC2CCCNC2)cc1 (configuration not stated)	i	i	i	i	90*
CCc1ccc(CN(Cc2cccnc2)C(=O)/C=C/c2ccc(OC)cc2)cc1	i	i	i	i	i
O=C(CCCSc1nc2ccccc2[nH]1)Nc1nnc(-c2ccccc2)o1	i	-6*	i	i	i
CCOC(=O)CC1C(=O)NCCN1c1nc2ccc(C)cn2c(=O)c1/C=C1\SC(=S)N(CC(C)C)C1=O (configuration not stated)	i	i	i	i	i
COc1ccc(F)cc1C(=O)C1CCCN(Cc2ccc3c(c2)OCCO3)C1 (configuration not stated)	i	-7*	i	i	i
O=C(O)c1ccccc1Sc1c([N+](=O)[O-])cc(C(F)(F)F)cc1[N+](=O)[O-]	i	i	i	i	i
CN1CCCC(OC(=O)c2cc(Cl)cc(Cl)c2)C1 (configuration not stated)	i	i	i	i	193*
COCCn1c(SCc2ccc(OC)c(F)c2)nc2ccccc2c1=O	i	-7*	i	i	i
c1ccc(Nc2nc(N3CCNCC3)nc(N3CCOCC3)n2)cc1	i	i	i	i	65*
Cc1cc(N(CCO)CCO)ccc1C(c1ccc(N(CCO)CCO)cc1C)c1ccccc1Cl	i	i	i	11*	i
SMILES	TRPC6 act	TRPC4 block	TRPC6 inhibitor	TRPC4 potent	TRPC4 agonist
COc1nc2ccccc2nc1CCC(=O)O	i	i	i	i	i
Cc1csc(/C(=N/OC(=O)c2ccco2)C(N)=O)n1	i	i	i	10*	i
O=C(OCCN1CCCCC1)c1ccccc1Br	i	i	i	i	i
COc1ccc(-c2cc(C#N)nc(N3CCNCC3)n2)cc1	i	i	i	i	129*
O=[N+]([O-])c1ccc2[nH]nc(-c3ccccc3)c2c1	i	-6*	i	i	i
O=S(=O)(NCc1cc(-c2ccccc2Cl)no1)c1ccc(Cl)cc1	i	i	i	10*	i
Cc1cccc2sc(N(CCN(C)C)C(=O)c3cc(Cl)sc3Cl)nc12	i	i	i	12*	i
Cc1ccc(CN2CCNC(=O)C2CC(=O)N(C)CCc2ccccc2)cc1 (configuration not stated)	i	i	i	i	i
CC(=O)c1ccc(NC(=O)CC(C)S(=O)(=O)c2ccc3c(c2)CCN3C(C)=O)cc1 (configuration not stated)	i	i	i	i	i
CCOc1nc(-c2ccc(Cl)cc2Cl)ccc1C#N	i	i	i	i	i
O=C(NNC(=S)NC(=O)c1ccccc1[N+](=O)[O-])c1ccccc1Cl	i	i	i	i	i
COc1ccc(Br)cc1/C=N/n1c(COc2ccccc2)n[nH]c1=S	i	i	i	i	i
O=[N+]([O-])c1ccc(O)c(C2=NNC(c3ccccc3F)C2)c1 (configuration not stated)	i	-6*	i	i	101*
Cc1ccc(Cl)cc1NC(=S)N(CCCN1CCOCC1)Cc1ccco1	i	i	i	i	i
CCc1nnc(NC(=O)CSc2nc(-c3ccccc3)cc(-c3ccc(OC)cc3)c2C#N)s1	i	i	i	i	i
CCOC(=O)c1sc2nc(CC(=O)OC)nc(NCc3ccc(F)cc3)c2c1C	i	-9*	i	i	98*
CCCCN(CC)CCCNC(=O)C1c2ccccc2C(=O)N(C)C1c1cn(C)c2ccccc12 (configuration not stated)	i	i	i	i	80*
C=CCc1ccc(OCC(O)CN2CCN(Cc3ccc(Cl)cc3)CC2)c(OC)c1 (configuration not stated)	i	i	i	10*	i
